From ChEMBL document CHEMBL1138555, “N-acylated and N,N'-diacylated imidazolidine-2-thione derivatives and N,N'-diacylated tetrahydropyrimidine-2(1H)-thione analogues: synthesis and antiproliferative activity” (Eur J Med Chem, 2009)

Columns and labels:
T47D = experiment: Growth inhibition of human T47D cells after 48 hrs by sulforhodamine B assay; assay type: functional
In short: (§1)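 NCI in vitro panel screen. Compounds tested at five 10-fold dilutions, 10^-4 to 10^-8 M. Cells in 96-well plates were exposed for the last 48 h of a 72 h incubation. Viability/growth was read by sulforhodamine B protein assay. GI50 is the concentration giving 50% growth inhibition. Values beyond the tested range are reported as greater or less than the maximum or minimum concentration.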

SK-OV-3 = experiment: Growth inhibition of human SKOV3 cells after 48 hrs by sulforhodamine B assay; assay type: functional; conditions: SK-OV-3, 48 h
In short: (§2)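 NCI screen panel. Five 10-fold concentrations from 10^-4 to 10^-8 M. Exposure for the last 48 h of a 72 h incubation. Growth estimated by sulforhodamine B protein assay. GI50 is the concentration giving 50% growth inhibition. Where that level was not reached or was exceeded, the value is given as above or below the highest or lowest concentration tested.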

EKVX = experiment: Growth inhibition of human EKVX cells after 48 hrs by sulforhodamine B assay; assay type: functional; in short: as §2
OVCAR-8 = experiment: Growth inhibition of human OVCAR8 cells after 48 hrs by sulforhodamine B assay; assay type: functional; conditions: OVCAR-8, 48 h; in short: as §2
OVCAR-3 = experiment: Growth inhibition of human OVCAR-3 cells after 48 hrs by sulforhodamine B assay; assay type: functional; conditions: OVCAR-3, 48 h; in short: as §2
U-251 = experiment: Growth inhibition of human U251 cells after 48 hrs by sulforhodamine B assay; assay type: functional; conditions: U-251, 48 h; in short: as §1
HOP-92 = experiment: Growth inhibition of human HOP92 cells after 48 hrs by sulforhodamine B assay; assay type: functional; conditions: HOP-92, 48 h; in short: as §2
UACC-257 = experiment: Growth inhibition of human UACC257 cells after 48 hrs by sulforhodamine B assay; assay type: functional; conditions: UACC-257, 48 h; in short: as §1
CAKI-1 = experiment: Growth inhibition of human Caki1 cells after 48 hrs by sulforhodamine B assay; assay type: functional; conditions: CAKI-1, 48 h; in short: as §2
BT-549 = experiment: Growth inhibition of human BT549 cells after 48 hrs by sulforhodamine B assay; assay type: functional; conditions: BT-549, 48 h; in short: as §2
SF-295 = experiment: Growth inhibition of human SF295 cells after 48 hrs by sulforhodamine B assay; assay type: functional; conditions: SF-295, 48 h; in short: as §2
A549 = experiment: Growth inhibition of human A549 cells after 48 hrs by sulforhodamine B assay; assay type: functional; conditions: A549, 48 h; in short: as §2
HOP-62 = experiment: Growth inhibition of human HOP62 cells after 48 hrs by sulforhodamine B assay; assay type: functional; conditions: HOP-62, 48 h; in short: as §2
MDA-MB-435 = experiment: Growth inhibition of human MDA-MB-435 cells after 48 hrs by sulforhodamine B assay; assay type: functional; conditions: MDA-MB-435, 48 h; in short: as §2
KM12 = experiment: Growth inhibition of human KM12 cells after 48 hrs by sulforhodamine B assay; assay type: functional; conditions: KM12, 48 h; in short: as §2
MT4 = experiment: Antiproliferative activity against human MT4 cells assessed as reduction of growth by MTT assay; assay type: functional, cell-based
In short: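 MT-4 lymphoblastoid T cells (ATCC) in RPMI 1640 with 10% FCS, penicillin/streptomycin, checked for mycoplasma. 1 × 10⁴ mock-infected cells per well with serial dilutions from a 100 mM DMSO stock. Incubated 4 days at 37 °C, viable cells counted by MTT. IC50 versus untreated controls by linear regression. Mean of three separate experiments.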

TK-10 = experiment: Growth inhibition of human TK10 cells after 48 hrs by sulforhodamine B assay; assay type: functional; conditions: TK-10, 48 h; in short: as §1
786-0 = experiment: Growth inhibition of human 786-0 cells after 48 hrs by sulforhodamine B assay; assay type: functional; conditions: 786-0, 48 h; in short: as §2
M14 = experiment: Growth inhibition of human M14 cells after 48 hrs by sulforhodamine B assay; assay type: functional; conditions: M14, 48 h; in short: as §2
RXF 393 = experiment: Growth inhibition of human RXF393 cells after 48 hrs by sulforhodamine B assay; assay type: functional; conditions: RXF 393, 48 h; in short: as §2
HCT-15 = experiment: Growth inhibition of human HCT15 cells after 48 hrs by sulforhodamine B assay; assay type: functional; conditions: HCT-15, 48 h; in short: as §2
NCI-H460 = experiment: Growth inhibition of human NCI-H460 cells after 48 hrs by sulforhodamine B assay; assay type: functional; conditions: NCI-H460, 48 h; in short: as §2
SK-MEL-2 = experiment: Growth inhibition of human SK-MEL-2 cells after 48 hrs by sulforhodamine B assay; assay type: functional; conditions: SK-MEL-2, 48 h; in short: as §2
PC-3 = experiment: Growth inhibition of human PC3 cells after 48 hrs by sulforhodamine B assay; assay type: functional; conditions: PC-3, 48 h; in short: as §2
IGROV-1 = experiment: Growth inhibition of human IGROV1 cells after 48 hrs by sulforhodamine B assay; assay type: functional; conditions: IGROV-1, 48 h; in short: as §2
LOX IMVI = experiment: Growth inhibition of human LOXIMVI cells after 48 hrs by sulforhodamine B assay; assay type: functional; in short: as §2
SNB-19 = experiment: Growth inhibition of human SNB19 cells after 48 hrs by sulforhodamine B assay; assay type: functional; conditions: SNB-19, 48 h; in short: as §1
MDA-MB-231 = experiment: Growth inhibition of human MDA-MB-231 cells after 48 hrs by sulforhodamine B assay; assay type: functional; conditions: MDA-MB-231, 48 h; in short: as §2
[1] = Growth inhibition of human […] cells after 48 hrs by sulforhodamine B assay; assay type: functional; in short: as §2
NCI-H23 = experiment: Growth inhibition of human NCI-H23 cells after 48 hrs by sulforhodamine B assay; assay type: functional; conditions: NCI-H23, 48 h; in short: as §2
HL-60(TB) = experiment: Growth inhibition of human HL-60(TB) cells after 48 hrs by sulforhodamine B assay; assay type: functional; conditions: HL-60, 48 h
In short: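 NCI 60-cell-line screen protocol: cells exposed to compound at five 10-fold dilutions from 10^-4 to 10^-8 M for the last 48 h of a 72 h incubation. Sulforhodamine B protein assay estimated viability/growth. GI50 (50% growth inhibition) derived; where not reached or exceeded, reported as greater or less than the highest or lowest concentration tested.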

K562 = experiment: Growth inhibition of human K562 cells after 48 hrs by sulforhodamine B assay; assay type: functional; conditions: K562, 48 h; in short: as §2
NCI/ADR-RES = experiment: Growth inhibition of human NCI/ADR-RES cells after 48 hrs by sulforhodamine B assay; assay type: functional; in short: as §2
MOLT-4 = experiment: Growth inhibition of human MOLT4 cells after 48 hrs by sulforhodamine B assay; assay type: functional; conditions: MOLT-4, 48 h; in short: as §2
SK-MEL-5 = experiment: Growth inhibition of human SK-MEL-5 cells after 48 hrs by sulforhodamine B assay; assay type: functional; conditions: SK-MEL-5, 48 h; in short: as §2
UACC-62 = experiment: Growth inhibition of human UACC62 cells after 48 hrs by sulforhodamine B assay; assay type: functional; conditions: UACC-62, 48 h; in short: as §1
OVCAR-4 = experiment: Growth inhibition of human OVCAR4 cells after 48 hrs by sulforhodamine B assay; assay type: functional; conditions: OVCAR-4, 48 h; in short: as §2
COLO 205 = experiment: Growth inhibition of human COLO205 cells after 48 hrs by sulforhodamine B assay; assay type: functional; conditions: COLO 205, 48 h; in short: as §2
UO-31 = experiment: Growth inhibition of human UO31 cells after 48 hrs by sulforhodamine B assay; assay type: functional; conditions: UO-31, 48 h; in short: as §1
SK-MEL-28 = experiment: Growth inhibition of human SK-MEL-28 cells after 48 hrs by sulforhodamine B assay; assay type: functional; conditions: SK-MEL-28, 48 h; in short: as §2
Malme-3M = experiment: Growth inhibition of human MALME-3M cells after 48 hrs by sulforhodamine B assay; assay type: functional; in short: as §2
SN12C = experiment: Growth inhibition of human SN12C cells after 48 hrs by sulforhodamine B assay; assay type: functional; in short: as §1
HCT-116 = experiment: Growth inhibition of human HCT116 cells after 48 hrs by sulforhodamine B assay; assay type: functional; conditions: HCT-116, 48 h; in short: as §2
ACHN = experiment: Growth inhibition of human ACHN cells after 48 hrs by sulforhodamine B assay; assay type: functional; in short: as §2
SW-620 = experiment: Growth inhibition of human SW620 cells after 48 hrs by sulforhodamine B assay; assay type: functional; conditions: SW-620, 48 h; in short: as §1
NCI-H322M = experiment: Growth inhibition of human NCI-H322M cells after 48 hrs by sulforhodamine B assay; assay type: functional; in short: as §2
SNB-75 = experiment: Growth inhibition of human SNB75 cells after 48 hrs by sulforhodamine B assay; assay type: functional; conditions: SNB-75, 48 h; in short: as §1
HT-29 = experiment: Growth inhibition of human HT-29 cells after 48 hrs by sulforhodamine B assay; assay type: functional; conditions: HT-29, 48 h; in short: as §2
SF-268 = experiment: Growth inhibition of human SF268 cells after 48 hrs by sulforhodamine B assay; assay type: functional; conditions: SF-268, 48 h; in short: as §2

## COC(=O)/C(=C\N1CCN(C(=O)c2ccco2)C1=S)C(C)=O
T47D
  GI50: 6 µM
SK-OV-3
  GI50: 31.3 µM
EKVX
  GI50: 2.6 µM
OVCAR-8
  GI50: 27.8 µM
OVCAR-3
  GI50: 2.7 µM
U-251
  GI50: 5.5 µM
HOP-92
  GI50: 20.8 µM
UACC-257
  GI50: 17.2 µM
CAKI-1
  GI50: 2.8 µM
BT-549
  GI50: 3.5 µM
SF-295
  GI50: 18.6 µM
A549
  GI50: 19.3 µM
HOP-62
  GI50: 20.6 µM
MDA-MB-435
  GI50: 4.5 µM
KM12
  GI50: 3 µM
MT4
  IC50: 7 µM
TK-10
  GI50: 3.5 µM
786-0
  GI50: 11.2 µM
M14
  GI50: 10.7 µM
RXF 393
  GI50: 4.4 µM
HCT-15
  GI50: 2.2 µM
NCI-H460
  GI50: 2.3 µM
SK-MEL-2
  GI50: 15.2 µM
PC-3
  GI50: 18.1 µM
IGROV-1
  GI50: 10.4 µM
LOX IMVI
  GI50: 1.6 µM
SNB-19
  GI50: 41.7 µM
MDA-MB-231
  GI50: 9 µM
[1]
  GI50: 5.5 µM
NCI-H23
  GI50: 12.2 µM
HL-60(TB)
  GI50: 7.5 µM
K562
  GI50: 10.2 µM
NCI/ADR-RES
  GI50: 22.2 µM
MOLT-4
  GI50: 20.8 µM
SK-MEL-5
  GI50: 5.3 µM
UACC-62
  GI50: 11.5 µM
OVCAR-4
  GI50: 17.4 µM
COLO 205
  GI50: 12.6 µM
UO-31
  GI50: 13.5 µM
SK-MEL-28
  GI50: 9.1 µM
Malme-3M
  GI50: 5.6 µM
SN12C
  GI50: 5.9 µM
HCT-116
  GI50: 7.4 µM
ACHN
  GI50: 4.1 µM
SW-620
  GI50: 3.9 µM
NCI-H322M
  GI50: 12.4 µM
SNB-75
  GI50: 21 µM
HT-29
  GI50: 15.8 µM
SF-268
  GI50: 5.8 µM
